Experimental data: paper PMC3004996 (Bioconjugate chemistry, 2010)
Where two headings read alike, the source gives them in different places. Bridge positions count the residues as written; N and C are the ends. Ends that are not written are not given here. Peptide text beside a SMILES is read from it. * marks the point of attachment. DOTA = O=C(O)CN1CCN(CC(=O)O)CCN(CC(=O)*)CCN(CC(=O)O)CC1

Columns and labels:
[1] = In vivo biodistribution, gamma counting of dissected tissue; details: nude (nu/nu), mouse, iv, 100 uCi, total radioactivity
Procedure, shortened: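 U87MG xenograft-bearing anesthetized nude mice received ~100 μCi (~0.5 nmol) of 64Cu/Cy5.5 dual-labelled test peptide by tail vein. They were euthanized at 1, 4 and 24 hr. Dissected tissues were weighed and gamma counted, calibrated against a pre-measured tracer aliquot, and normalized to whole body weight and residual tail activity. Values are %ID/g, mean and standard deviation of three mice.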

[2] = In vivo metabolite analysis; design: species or system mouse; details: radio-HPLC and gamma counting
Procedure, shortened: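 Female athymic nude mice bearing subcutaneous shoulder U87MG xenografts (~10⁷ cells; tumors 8–10 mm) were anesthetized and given 200–400 μCi of ⁶⁴Cu-labeled test peptide by tail vein, then euthanized. Blood and tumor were suspended in ~500 μL PBS plus 500–1000 μL DMF and homogenized by mortar and pestle. Homogenates were passed through a 0.2 μm filter. Filtrates were run on reversed-phase HPLC, with 30 s fractions gamma-counted (cpm).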

U87MG cells = test: Cell binding and uptake study; format: cell-based, human; details: 5 × 10^5 U87MG cells, 1 μg c(RGDyK), 37 °C, 30, 60, 120 min
Procedure, shortened: (§1)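 Cells were suspended in integrin binding buffer (25 mM Tris pH 7.4, 150 mM NaCl, 2 mM CaCl₂, 1 mM MgCl₂, 1 mM MnCl₂, 0.1% BSA). They were incubated with the ⁶⁴Cu-labeled test peptide at 1.5 μCi/tube, with or without c(RGDyK). Cells were then washed three times with chilled PBS, pelleted and gamma-counted. Uptake is % of added radioactivity, in triplicate. U87MG were maintained in DMEM and MDA-MB-435 in L-15, each with 10% heat-inactivated FBS.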

MDA-MB-435 cells = test: Cell binding and uptake study; format: cell-based, human; details: 5 × 10^5 MDA-MB-435 cells, 37 °C, 30, 60, 120 min
Procedure, shortened: as §1

[3] = MicroPET imaging of MDA-MB-435 xenografts; format: in vivo; details: female, athymic nude (nu/nu), mouse, tumor (MDA-MB-435 xenograft), iv, total radioactivity
Procedure, shortened: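 MDA-MB-435 cells were grown in Leibovitz L-15 with 10% FBS, and 5 × 10⁶ cells in PBS were implanted subcutaneously in the shoulder of 4-6-week female nude mice. At 8-10 mm tumor diameter, mice (n ≥ 3) received ~100 μCi (~0.5 nmol) labelled probe by tail vein. Imaging used microPET with 3 or 5 min static scans. ROI counts/g/min were converted to %ID/g assuming 1 g/mL, without attenuation correction. Blocking groups were co-injected with 330 μg unlabelled c(RGDyK).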

[4] = Stability in mouse serum, radio-HPLC; format: in vitro ADME; details: 50% mouse serum, 37 °C
[5] = incubation in serum for 24 h; cited from earlier work
U87MG tumor xenografts = details: cited from earlier work
[6] = 1 hr after injection into mice; cited from earlier work
αvβ3 integrin = αvβ3 integrin (Homo sapiens, UniProt P05106+P06756); details: read-out: KD for αvβ3 integrin; cited from earlier work
[7] = target: integrin αvβ3 (Homo sapiens) (UniProt P06756); details: cited from earlier work
Chain of integrin αvβ3 (Homo sapiens) (P06756 31-1048, chain 1 of 2): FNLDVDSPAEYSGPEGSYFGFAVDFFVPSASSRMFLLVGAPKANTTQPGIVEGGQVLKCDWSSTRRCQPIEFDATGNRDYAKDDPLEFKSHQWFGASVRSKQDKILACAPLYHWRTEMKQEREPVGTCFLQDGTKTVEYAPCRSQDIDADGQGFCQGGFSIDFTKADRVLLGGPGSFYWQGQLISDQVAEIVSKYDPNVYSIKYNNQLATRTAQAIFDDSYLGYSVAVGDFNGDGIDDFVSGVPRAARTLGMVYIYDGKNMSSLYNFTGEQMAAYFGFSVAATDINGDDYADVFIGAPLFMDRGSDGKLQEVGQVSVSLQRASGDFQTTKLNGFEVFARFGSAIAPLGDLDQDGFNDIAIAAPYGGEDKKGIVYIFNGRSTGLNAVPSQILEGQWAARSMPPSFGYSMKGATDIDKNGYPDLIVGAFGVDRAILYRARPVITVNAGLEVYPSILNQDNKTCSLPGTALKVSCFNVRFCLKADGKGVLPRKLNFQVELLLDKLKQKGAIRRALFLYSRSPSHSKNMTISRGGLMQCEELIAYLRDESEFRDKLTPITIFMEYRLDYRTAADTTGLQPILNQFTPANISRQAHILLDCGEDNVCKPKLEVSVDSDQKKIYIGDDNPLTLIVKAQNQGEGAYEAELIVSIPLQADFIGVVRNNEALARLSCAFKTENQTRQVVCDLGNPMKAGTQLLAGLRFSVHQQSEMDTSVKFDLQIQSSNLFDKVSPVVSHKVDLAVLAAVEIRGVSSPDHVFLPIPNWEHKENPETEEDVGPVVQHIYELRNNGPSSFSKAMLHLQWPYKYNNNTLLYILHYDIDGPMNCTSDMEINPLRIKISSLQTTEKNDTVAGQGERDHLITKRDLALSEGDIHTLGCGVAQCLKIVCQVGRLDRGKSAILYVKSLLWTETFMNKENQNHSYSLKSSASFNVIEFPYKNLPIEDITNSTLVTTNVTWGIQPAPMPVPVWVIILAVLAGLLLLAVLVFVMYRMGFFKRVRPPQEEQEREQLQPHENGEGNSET
Chain of integrin αvβ3 (Homo sapiens) (P05106 27-788, chain 2 of 2, further chain): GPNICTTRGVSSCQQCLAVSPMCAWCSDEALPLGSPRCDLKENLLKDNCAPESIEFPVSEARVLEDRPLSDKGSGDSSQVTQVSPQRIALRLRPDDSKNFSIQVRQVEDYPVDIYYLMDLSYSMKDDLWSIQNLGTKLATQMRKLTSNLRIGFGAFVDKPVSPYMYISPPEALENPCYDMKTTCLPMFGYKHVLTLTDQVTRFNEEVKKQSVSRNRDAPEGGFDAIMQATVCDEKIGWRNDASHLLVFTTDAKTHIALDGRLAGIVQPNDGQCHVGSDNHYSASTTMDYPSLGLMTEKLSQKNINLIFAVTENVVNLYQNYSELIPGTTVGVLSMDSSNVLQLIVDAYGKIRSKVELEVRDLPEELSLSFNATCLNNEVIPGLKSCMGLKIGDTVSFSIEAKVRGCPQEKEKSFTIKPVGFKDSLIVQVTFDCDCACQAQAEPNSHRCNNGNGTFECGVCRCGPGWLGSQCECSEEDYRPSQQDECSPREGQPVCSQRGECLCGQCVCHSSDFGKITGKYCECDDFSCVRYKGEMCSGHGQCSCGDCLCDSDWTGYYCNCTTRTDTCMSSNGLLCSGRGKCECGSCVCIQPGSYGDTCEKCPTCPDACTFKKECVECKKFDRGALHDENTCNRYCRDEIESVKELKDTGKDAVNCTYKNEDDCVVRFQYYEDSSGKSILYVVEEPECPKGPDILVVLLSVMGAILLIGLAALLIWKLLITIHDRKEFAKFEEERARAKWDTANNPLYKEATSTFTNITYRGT

Chain of αvβ3 integrin (P06756 31-889 limits assumed): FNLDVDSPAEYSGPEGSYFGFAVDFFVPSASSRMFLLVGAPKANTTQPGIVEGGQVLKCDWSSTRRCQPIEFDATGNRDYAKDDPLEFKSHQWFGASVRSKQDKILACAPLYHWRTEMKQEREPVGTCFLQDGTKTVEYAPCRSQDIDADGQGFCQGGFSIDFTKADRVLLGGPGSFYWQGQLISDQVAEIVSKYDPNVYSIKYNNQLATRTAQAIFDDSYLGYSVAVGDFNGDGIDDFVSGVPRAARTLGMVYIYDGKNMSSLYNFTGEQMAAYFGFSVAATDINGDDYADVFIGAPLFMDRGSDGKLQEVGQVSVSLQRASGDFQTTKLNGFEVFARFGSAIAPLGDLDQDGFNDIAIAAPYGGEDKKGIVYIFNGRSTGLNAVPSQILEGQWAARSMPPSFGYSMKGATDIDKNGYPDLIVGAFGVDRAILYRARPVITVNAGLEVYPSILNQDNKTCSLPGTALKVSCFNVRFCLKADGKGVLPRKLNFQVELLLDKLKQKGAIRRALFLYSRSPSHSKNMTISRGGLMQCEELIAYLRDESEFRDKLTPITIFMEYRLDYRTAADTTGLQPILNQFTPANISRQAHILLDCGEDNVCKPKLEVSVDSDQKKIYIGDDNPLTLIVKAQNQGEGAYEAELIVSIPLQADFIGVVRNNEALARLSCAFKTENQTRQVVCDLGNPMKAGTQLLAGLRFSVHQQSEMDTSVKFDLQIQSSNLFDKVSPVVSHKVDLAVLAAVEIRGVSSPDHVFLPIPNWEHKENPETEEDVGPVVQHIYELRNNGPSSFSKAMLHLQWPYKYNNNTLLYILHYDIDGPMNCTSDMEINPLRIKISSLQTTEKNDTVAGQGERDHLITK
Chain of αvβ3 integrin (P06756 891-1048 partner limits assumed): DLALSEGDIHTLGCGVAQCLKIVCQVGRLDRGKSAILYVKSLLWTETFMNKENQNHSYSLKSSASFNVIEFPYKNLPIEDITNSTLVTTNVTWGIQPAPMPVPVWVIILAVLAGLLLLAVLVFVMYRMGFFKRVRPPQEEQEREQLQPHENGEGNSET
Chain of αvβ3 integrin (P05106 27-788): as the sequence (P05106 27-788, chain 2 of 2, further chain) above
Chain of echistatin (P17347 131-179): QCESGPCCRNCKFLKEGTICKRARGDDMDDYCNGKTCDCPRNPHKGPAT

CCN1C(=CC=CC=CC2=[N+](CCCCCC(=O)NCCCC[C@H](NC(=O)CN3CCN(CC(=O)O)CCN(CC(=O)O)CCN(CC(=O)O)CC3)C(=O)NCC(=O)NCC(=O)N[C@@H](Cc3ccc(O)cc3)C(=O)NCC(=O)N[C@H]3CSSC[C@@H]4NC(=O)CNC(=O)[C@H](C)NC(=O)[C@H](CC(C)C)NC(=O)[C@@H]5CSSC[C@@H](C(=O)NCC(N)=O)NC(=O)[C@H](Cc6ccccc6)NC(=O)CNC(=O)[C@H](CC(N)=O)NC(=O)[C@@H]6CCCN6C(=O)CNC(=O)[C@H](CSSC[C@H](NC(=O)[C@H](CO)NC(=O)[C@H]([C@@H](C)O)NC(=O)[C@@H]6CCCN6C(=O)[C@H](C)NC(=O)[C@H](Cc6c[nH]c7ccccc67)NC(=O)[C@H](CC(=O)O)NC(=O)CNC(=O)[C@H](CCCNC(=N)N)NC(=O)CNC(=O)[C@H](CCC(N)=O)NC(=O)[C@@H]6CCCN6C3=O)C(=O)N[C@@H](CO)C(=O)N[C@@H](CCC(N)=O)C(=O)N[C@@H](CC(=O)O)C(=O)N[C@@H](CO)C(=O)N[C@@H](CC(=O)O)C(=O)N5)NC(=O)[C@H](C(C)C)NC4=O)c3ccc4c(S(=O)(=O)[O-])cc(S(=O)(=O)O)cc4c3C2(C)C)C(C)(C)c2c1ccc1c(S(=O)(=O)O)cc(S(=O)(=O)O)cc21 (single isomer, unassigned) [^64Cu-DOTA/Cy5.5-2.5D, ^64Cu-DOTA-Lys(Cy5.5)-Gly-Gly-Tyr-2.5D, metal not drawn]
tissue uptake ([1]; kidney, Kidney uptake, for 1-4 hr post injection, approximate): ~80 %ID/g | tissue uptake ([1]; liver, Liver uptake, at 1-24 hr post injection): 4 to 7 %ID/g | tissue uptake ([1]; liver, Liver uptake, at 1 and 4 hr post injection): 4 to 7 %ID/g | In vivo metabolic stability in tumor ([2]; U87MG tumor 1 hr post injection): significant breakdown of probe | In vivo metabolic stability in kidney ([2]; kidney 1 hr post injection): intact probe was not able to be recovered | In vivo metabolic stability in liver ([2]; liver 1 hr post injection): intact probe was not able to be recovered | Cell binding and uptake with excess c(RGDyK) (U87MG cells): blocked | Cell binding and uptake with excess c(RGDyK) (MDA-MB-435 cells; 1 μg c(RGDyK)): blocked | Cell binding and uptake, versus U87MG cells (MDA-MB-435 cells; 1.5 μCi/tube, IBB, gamma counter, triplicate): lower levels of probe uptake | tissue uptake at 1 h ([3]; 100 uCi): 1.33 ± 0.02 %ID/g | tissue uptake at 24 h ([3]; 100 uCi): 1.01 ± 0.1 %ID/g | tissue uptake at 1 h [3]: 0.82 ± 0.05 %ID/g | tissue uptake at 24 h [3]: 0.6 ± 0.09 %ID/g | Stability in mouse serum ([4]; 1 hr): minimal probe degradation | Stability in mouse serum ([4]; 24 hr): intact probe was unrecoverable

CC(C)C[C@@H]1NC(=O)[C@@H]2CSSC[C@@H](C(=O)NCC(N)=O)NC(=O)[C@H](Cc3ccccc3)NC(=O)CNC(=O)[C@H](CC(N)=O)NC(=O)[C@@H]3CCCN3C(=O)CNC(=O)[C@@H]3CSSC[C@H](NC(=O)[C@H](CO)NC(=O)[C@H]([C@@H](C)O)NC(=O)[C@@H]4CCCN4C(=O)[C@H](C)NC(=O)[C@H](Cc4c[nH]c5ccccc45)NC(=O)[C@H](CC(=O)O)NC(=O)CNC(=O)[C@H](CCCNC(=N)N)NC(=O)CNC(=O)[C@H](CCC(N)=O)NC(=O)[C@@H]4CCCN4C(=O)[C@@H](NC(=O)CNC(=O)CN4CCN(CC(=O)O)CCN(CC(=O)O)CCN(CC(=O)O)CC4)CSSC[C@H](NC(=O)CNC(=O)[C@H](C)NC1=O)C(=O)N[C@@H](C(C)C)C(=O)N3)C(=O)N[C@@H](CO)C(=O)N[C@@H](CCC(N)=O)C(=O)N[C@@H](CC(=O)O)C(=O)N[C@@H](CO)C(=O)N[C@@H](CC(=O)O)C(=O)N2 [^64Cu-DOTA-2.5D, metal not drawn] ({DOTA}-GCPQGRGDWAPTSCSQDSDCLAGCVCGPNGFCG-NH2; disulfide 2-24, 14-26, 20-32)
Stability in serum [5]: only minimal fragmentation | Liver uptake (U87MG tumor xenografts; 1 to 4 hr post injection, previously observed): 1-2 %ID/g | Kidney uptake (U87MG tumor xenografts; 1 hr post injection): 8.08 ± 0.67 %ID/g | Kidney uptake (U87MG tumor xenografts; 4 hr post injection): 2.69 ± 0.48 %ID/g | Kidney uptake (U87MG tumor xenografts; 24 hr post injection): 1.25 ± 0.11 %ID/g | In vivo metabolic stability in blood, tumor and kidneys [6]: recovered intact

ECESGPCCRNCKFLKEGTICKRARGDDMDDYCNGKTCDCPRNPHKGPAT (disulfide 2-11, 7-32, 8-37, 20-39 (inferred)) [Echistatin]
Kd (αvβ3 integrin): ~0.4 nM

echistatin (from UniProt P17347)
Kd [7]: 0.4 nM
